Values after ≈ are worked out from the molar mass of the structure shown. Active and inactive are the calls of the source. No cut-off for these calls is given here.
Key:
[1] = Cytotoxicity against human HepG2/C3A cells after 24 hrs by neutral red uptake assay; assay type: cell-based
Method in brief: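 C3A hepatocytes in DMEM + 10% FCS, 40,000 per well, recovered at 37 °C, 5% CO2. Exposed 24 h to final 10, 3, 1, 0.3, 0.1 µM from 1 mM DMSO stocks. Neutral red added for 3 h, extracted with ethanol/acetic acid, OD read at 530 nm with 620 nm reference. IC50 = 50% neutral red uptake.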

[2] = Selectivity index, ratio of IC50 for human HepG2/C3A cells to MIC50 for Mycobacterium tuberculosis H37Rv; assay type: functional
Method in brief: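 Selectivity index is the IC50 from the C3A neutral red uptake assay divided by the MIC50 against luminescent M.tb. H37Rv.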

[3] = tested on: Mycobacterium tuberculosis; assay: Antimycobacterial activity against Mycobacterium tuberculosis H37Rv expressing pSMT1 after 1 to 7 days by BACTEC 460-TB assay; assay type: functional
Method in brief: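 Radiometric BACTEC 460-TB culture of M.tb. H37Rv in 7H9-based medium. Pre-culture grown to GI 300, then inoculated into a fresh vial with serial compound dilutions made at 40x final concentration from 1 mM DMSO stocks. GI (14C-palmitate to 14CO2) read daily against untreated inocula diluted 100-fold at inoculation. MIC99 taken as 99% inhibition. Each measurement done at least twice.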

[4] = tested on: Mycobacterium tuberculosis; assay: Antimycobacterial activity against Mycobacterium tuberculosis H37Rv expressing pSMT1 after 1 to 7 days by luminescent assay; assay type: functional
Method in brief: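 Luminescent M.tb. H37Rv carrying pSMT1 (luxAB, hsp60 promoter) in 7H9 + 10% FCS. Bacteria filtered, recovered 1 h at 37 °C, 5% CO2, added at 50,000 RLU/ml. Serial dilutions from 1 mM DMSO stocks, triplicate wells. Luminometry after 1, 3 and 7 days; MIC50 = 50% growth reduction.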

[5] = tested on: Salmonella typhimurium; assay: Genotoxicity in Salmonella Typhimurium expressing episomal lux operon assessed as concentration required to cause toxicity in presence of S9 fraction; assay type: organism-based; conditions: salmonella enterica subsp. enterica serovar typhimurium
Method in brief: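 VITOTOX with genetically engineered Salmonella typhimurium strains, with or without S9 from aroclor-treated rat liver. Genotoxicity reported by a luxCDABE reporter under the RecN promoter. Tested at 10, 1 and 0.1 µM; lowest concentration showing cytotoxicity recorded.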

[6] = tested on: Mycobacterium tuberculosis; assay: Antimycobacterial activity against Mycobacterium tuberculosis H37Rv infected in mouse J774 cells assessed as reduction of parasite growth at 1 uM after 1 day by luminescence assay; assay type: functional; parameters: scale not given: the % may be the effect or the level left
Method in brief: (§1)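 Murine J774 macrophages, 100,000 per well, recovered overnight, then infected with luminescent M.tb. H37Rv (10^4 CFU, MOI 0.1) in DMEM with penicillin and Fungizone. Cells treated with compound at final 10, 3, 1, 0.3, 0.1 µM. Monolayers lysed after 1, 3 or 7 days; intracellular bacteria read by luminometry of lysate. Triplicate cultures, mean RLU.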

[7] = Induction of DNA fragmentation in human HepG2/C3A cells at 1 uM after 24 hrs by alkaline comet assay (reference value: 3.69%); assay type: toxicity, cell-based
Method in brief: (§2)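 Alkaline comet assay on C3A cells, 100,000 per well, pre-incubated 24 h with compound at 3, 1, 0.3 or 0.1 µM. Cells embedded in agarose on slides, lysed 1 h, electrophoresed 20 min at 300 mA, neutralized, stained with gel red. % tail DNA measured by fluorescence microscopy; compared with negative control by Mann-Whitney U test.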

[8] = Induction of DNA fragmentation in human HepG2/C3A cells at 0.1 uM after 24 hrs by alkaline comet assay (reference value: 3.69%); assay type: toxicity, cell-based; method in brief: as §2
[9] = tested on: Mycobacterium tuberculosis; assay: Antimycobacterial activity against Mycobacterium tuberculosis H37Rv infected in mouse J774 cells assessed as reduction of parasite growth at 1 uM after 7 days by luminescence assay; assay type: functional; parameters: scale not given: the % may be the effect or the level left; method in brief: as §1
[10] = tested on: Mycobacterium tuberculosis; assay: Antimycobacterial activity against Mycobacterium tuberculosis H37Rv infected in mouse J774 cells assessed as reduction of parasite growth at 0.3 uM after 7 days by luminescence assay; assay type: functional, organism-based; method in brief: as §1
[11] = Induction of DNA fragmentation in human HepG2/C3A cells at 0.3 uM after 24 hrs by alkaline comet assay (reference value: 3.69%); assay type: toxicity, cell-based; method in brief: as §2
[12] = tested on: Mycobacterium tuberculosis; assay: Antimycobacterial activity against Mycobacterium tuberculosis H37Rv infected in mouse J774 cells assessed as reduction of parasite growth at 1 uM after 3 days by luminescence assay; assay type: functional; parameters: scale not given: the % may be the effect or the level left; method in brief: as §1
[13] = Induction of DNA fragmentation in human HepG2/C3A cells at 3 uM after 24 hrs by alkaline comet assay (reference value: 3.69%); assay type: toxicity, cell-based; method in brief: as §2
[14] = Cytotoxicity against mouse J774 cells assessed as viability at 1 uM after 7 days by neutral red uptake assay; assay type: cell-based; conditions: read-out: Activity
Method in brief: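 Uninfected J774 macrophages exposed to compound in parallel with the infection assay; viability read by neutral red uptake over the same exposure period.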

SMILES | IC50 [1] [nM] | Selectivity Index [2] | MIC99 [3] [µM] | MIC50 [4] [µM] | Activity [5] [µM] | Activity [6] [%] | Activity [7] [%] | Activity [8] [%] | Activity [9] [%] | Activity [10] | Activity [11] [%] | Activity [12] [%] | Activity [13] [%] | viability at 168 h, 1 µM [14] [%]
COc1cccc2c3c(cnc12)C(=O)c1ccccc1C3=O | 2400 | 1.45 | 2.74 (≈ 0.793 µg/mL) | 1.66 (≈ 0.48 µg/mL) | 10 | – | – | – | – | – | – | – | – | –
COc1ccc2ncc3c(c2c1)C(=O)c1ccccc1C3=O | 950 | 2.22 | – | 0.43 (≈ 0.124 µg/mL) | 10 | – | – | – | – | – | – | – | – | –
O=C1c2ccccc2C(=O)c2c1cnc1ccc(Cl)cc21 | 1560 | 1.5 | 1.35 (≈ 0.397 µg/mL) | 1.03 (≈ 0.303 µg/mL) | 1 | – | – | – | – | – | – | – | – | –
NNC(=O)c1ccncc1 [ISONIAZID] | – | – | – | 0.54 (≈ 0.0741 µg/mL) | – | – | – | – | – | – | – | – | – | –
Cc1ccc2c3c(cnc2c1)C(=O)c1ccccc1C3=O | 3210 | 15.29 | 0.64 (≈ 0.175 µg/mL) | 0.21 (≈ 0.0574 µg/mL) | 10 | 47.6 | 2.15 | 3.47 | 83.5 | inactive | 2.52 | 74.2 | 3.31 | 92.9
O=C1c2ccccc2C(=O)c2c1cnc1ccc(F)cc21 | 1090 | 1.46 | 1.38 (≈ 0.383 µg/mL) | 0.74 (≈ 0.205 µg/mL) | 1 | – | – | – | – | – | – | – | – | –
Cc1ccc2ncc3c(c2c1)C(=O)c1ccccc1C3=O | 1480 | 1.69 | 1.53 (≈ 0.418 µg/mL) | 0.88 (≈ 0.24 µg/mL) | 10 | – | – | – | – | – | – | – | – | –
Cc1cccc2c3c(cnc12)C(=O)c1ccccc1C3=O | 3960 | 1.08 | 4.3 (≈ 1.18 µg/mL) | 3.68 (≈ 1.01 µg/mL) | 10 | – | – | – | – | – | – | – | – | –
O=C1c2ccccc2C(=O)c2c1cnc1ccccc21 | 1510 | 1.26 | 1.9 (≈ 0.493 µg/mL) | 1.2 (≈ 0.311 µg/mL) | 1 | – | – | – | – | – | – | – | – | –

— ChEMBL document CHEMBL1932987, “Straightforward palladium-mediated synthesis and biological evaluation of benzo[j]phenanthridine-7,12-diones as anti-tuberculosis agents” (Eur J Med Chem, 2012)
